Data on 22 molecules can be found in ChEMBL document CHEMBL1145251, “Synthesis of thiosemicarbazone and 4-thiazolidinone derivatives and their in vitro anti-Toxoplasma gondii activity” (Bioorg Med Chem Lett, 2005).

Experiment [1] concerns Vero. Briefly: Compound tested on vero cells infected with Toxoplasma gondii after 24 h. Type of experiment: functional, cell-based. Particulars: Chlorocebus sabaeus. Summed up: (§1)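 Infected Vero cultures (tachyzoites, 1:10, 24 h at 37 °C beforehand) were exposed 24 h to compound over 0.01–30 mM, as a dilution series (0.1, 1, 10, 20, 30 mM) in triplicate per assay. Trypan blue exclusion was the read-out, and IC50 (mean ± SD) came from non-linear regression.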

Experiment [2] concerns Toxoplasma gondii. Briefly: Compound tested on intracellular parasites Toxoplasma gondii in vero cells after 24 h. Type of experiment: functional, organism-based. Summed up:
as §1

In experiment [3] the test system is Vero. Briefly: Compound tested for percent reduction of vero cells infected with Toxoplasma gondii after 24 hr at 37 degree Centigrade (Untreated=81). It counts as functional, Chlorocebus sabaeus.
Experiment [4] deals with Toxoplasma gondii. Briefly: Mean number of intracellular parasites in vero cells was determined after treatment with compound (Untreated=783). Type of experiment: functional.
Experiment [5] concerns Vero. Briefly: Compound tested for percent reduction of vero cells infected with Toxoplasma gondii after 24 h at 37 degree Celsius (Untreated=76). It counts as functional, Chlorocebus sabaeus.
For experiment [6], the system named is Toxoplasma gondii. Briefly: Mean number of intracellular parasites in vero cells was determined after treatment with compound (Untreated=768). Type of experiment: functional.
Experiment [7] concerns Vero. Briefly: Compound tested for percent reduction of vero cells infected with Toxoplasma gondii after 24 hr at 37 degree Centigrade (Untreated=72). It counts as functional, Chlorocebus sabaeus.
The subject of experiment [8] is Toxoplasma gondii. Briefly: Mean number of intracellular parasites in vero cells was determined after treatment with compound (Untreated=786). It counts as functional.
Experiment [9] deals with Toxoplasma gondii. Briefly: Mean number of intracellular parasites in vero cells was determined after treatment with compound (Untreated=642). Type of experiment: functional.
For experiment [10], the system named is Vero. Briefly: Compound tested for percent of vero cells infected with Toxoplasma gondii after 24 hr at 37 degree Centigrade (Untreated=84).
Experiment [11] concerns Vero. Briefly: Compound tested for percent reduction of vero cells infected with Toxoplasma gondii after 24 h at 37 degree Celsius (Untreated=65). Type of experiment: functional, Chlorocebus sabaeus.
Experiment [12] concerns Toxoplasma gondii. Briefly: Mean number of intracellular parasites in vero cells was determined after treatment with compound (Untreated=698). Type of experiment: functional.
Experiment [13] concerns Vero. Briefly: Compound tested for percent reduction of vero cells infected with Toxoplasma gondii after 24 h at 37 degree Celsius (Untreated=86). Type of experiment: functional, Chlorocebus sabaeus.
In experiment [14] the test system is Toxoplasma gondii. Briefly: Mean number of intracellular parasites in vero cells was determined after treatment with compound (Untreated=663). It counts as functional.
In experiment [15] the test system is Vero. Briefly: Compound tested for percent reduction of vero cells infected with Toxoplasma gondii after 24 hr at 37 degree Centigrade (Untreated=85). It counts as functional, Chlorocebus sabaeus.
The test system of experiment [16] is Toxoplasma gondii. Briefly: Mean number of intracellular parasites in vero cells was determined after treatment with compound (Untreated=732). Type of experiment: functional.
Experiment [17] concerns Toxoplasma gondii. Briefly: Mean number of intracellular parasites in vero cells was determined after treatment with compound (Untreated=442). It counts as functional.
In experiment [18] the test system is Vero. Briefly: Compound tested for percent reduction of vero cells infected with Toxoplasma gondii after 24 hr at 37 degree Centigrade (Untreated=80). Type of experiment: functional, Chlorocebus sabaeus.
The test system of experiment [19] is Toxoplasma gondii. Briefly: Mean number of intracellular parasites in vero cells was determined after treatment with compound (Untreated=840). Type of experiment: functional.
Experiment [20] concerns Toxoplasma gondii. Briefly: Mean number of intracellular parasites in vero cells was determined after treatment with compound (Untreated=888). It counts as functional.
Experiment [21] has as its system Vero. Briefly: Compound tested for percent reduction of vero cells infected with Toxoplasma gondii after 24 h at 37 degree Centigrade (Untreated=89). Type of experiment: functional, Chlorocebus sabaeus.
Experiment [22] has as its system Toxoplasma gondii. Briefly: Mean number of intracellular parasites in vero cells was determined after treatment with compound (Untreated=683). Type of experiment: functional.
For experiment [23], the system named is Vero. Briefly: Compound tested for percent reduction of vero cells infected with Toxoplasma gondii after 24 h at 37 degree Celsius (Untreated=87). Type of experiment: functional, Chlorocebus sabaeus.
The test system of experiment [24] is Toxoplasma gondii. Briefly: Mean number of intracellular parasites in vero cells was determined after treatment with compound (Untreated=726). Type of experiment: functional.
Experiment [25] in a line: Mean number of intracellular parasites in vero cells was determined after treatment with compound (Untreated=852). It counts as functional, Toxoplasma gondii.
In experiment [26] the test system is Toxoplasma gondii. Briefly: Mean number of intracellular parasites in vero cells was determined after treatment with compound (Untreated=627). Type of experiment: functional.
The test system of experiment [27] is Vero. Briefly: Compound tested for percent reduction of vero cells infected with Toxoplasma gondii after 24 h at 37 degree Centigrade (Untreated=83). Type of experiment: functional, Chlorocebus sabaeus.
The test system of experiment [28] is Toxoplasma gondii. Briefly: Mean number of intracellular parasites in vero cells was determined after treatment with compound (Untreated=687). It counts as functional.
The subject of experiment [29] is Toxoplasma gondii. Briefly: Mean number of intracellular parasites in vero cells was determined after treatment with compound (Untreated=628). It counts as functional.
Experiment [30] concerns Toxoplasma gondii. Briefly: Mean number of intracellular parasites in vero cells was determined after treatment with compound (Untreated=913). Type of experiment: functional.

Regarding `C/N=C(/S)N/N=C/c1ccccc1[N+](=O)[O-]`, the IC50 stood at 2 mM in the experiment on Vero [1] and 500 µM in the experiment on Toxoplasma gondii [2]. This molecule also had a Reduction in the experiment on Vero [3] of 9%. Also, the “Mean number of parasites” value in the experiment with Toxoplasma gondii [4] is reported as 2.
As to `N/C(S)=N/N=C/c1cccc([N+](=O)[O-])c1`, the IC50 in the experiment on Vero [1] was determined as 2 mM; in the experiment with Toxoplasma gondii [2], 100 µM. The Reduction in the experiment on Vero [5] was determined as 4%. Besides, the “Mean number of parasites” value in the experiment on Toxoplasma gondii [6] was 3.
In the experiment with Vero [7], `O=C(O)CC1S/C(=N\N=C\c2cccc([N+](=O)[O-])c2)N(c2ccccc2)C1=O` (centres undefined) registered a Reduction of 13%. The “Mean number of parasites” value with Toxoplasma gondii [8] was found to be 2.
`O=[N+]([O-])c1ccccc1/C=N/N=C(\S)Nc1ccccc1`: the concentration for half-maximal inhibition (IC50) turned out to be 1 mM with Vero [1] and 500 µM in the experiment on Toxoplasma gondii [2]. Besides, in the experiment on Toxoplasma gondii [9], the “Mean number of parasites” value came out at 3. The same molecule yielded an Infected cells with Vero [10] of 7%.
On to `N/C(S)=N/N=C/c1ccc([N+](=O)[O-])cc1`, for which the IC50 with Vero [1] is 1.5 mM; in the experiment with Toxoplasma gondii [2], 500 µM. In addition, the Reduction in the experiment on Vero [11] stood at 5%. The “Mean number of parasites” value in the experiment on Toxoplasma gondii [12] amounted to 4.
Consider `CCN1C(=O)C(CC(=O)O)S/C1=N\N=C\c1ccccc1[N+](=O)[O-]` (centres undefined), for which the Reduction in the experiment with Vero [13] turned out to be 14%. For the same molecule, the “Mean number of parasites” value in the experiment on Toxoplasma gondii [14] was found to be 3.
In the experiment on Vero [15], `CCN1C(=O)C(CC(=O)O)S/C1=N\N=C\c1cccc([N+](=O)[O-])c1` (centres undefined) registered a Reduction of 19%. Also, in the experiment on Toxoplasma gondii [16], the “Mean number of parasites” value amounted to 3.
In the case of `O=[N+]([O-])c1cccc(/C=N/N=C(\S)Nc2ccccc2)c1`, the values for the IC50 in the experiment on Vero [1] and in the experiment with Toxoplasma gondii [2] were 1 mM and 80 µM, respectively. This molecule also registered a Reduction in the experiment with Vero [11] of 7%. The “Mean number of parasites” value in the experiment on Toxoplasma gondii [17] came out at 11.
As for `O=C(O)CC1SC(N/N=C/c2cccc([N+](=O)[O-])c2)=NC1=O` (centres undefined), the IC50 with Vero [1] came to 2 mM; in the experiment with Toxoplasma gondii [2], 500 µM. The Reduction in the experiment with Vero [18] is recorded as 15%. For the same molecule, the “Mean number of parasites” value in the experiment with Toxoplasma gondii [19] is reported as 4.
`CN1C(=O)C(CC(=O)O)S/C1=N\N=C\c1ccccc1[N+](=O)[O-]` (centres undefined): the IC50 stood at 2 mM in the experiment on Vero [1] and 500 µM with Toxoplasma gondii [2]. Further, in the experiment on Toxoplasma gondii [20], the “Mean number of parasites” value is given as 3. Also, in the experiment with Vero [10], the Infected cells turned out to be 15%.
For `C/N=C(/S)N/N=C/c1ccc([N+](=O)[O-])cc1`, the figures for the IC50 with Vero [1] and in the experiment with Toxoplasma gondii [2] were 10 mM and 3000 µM, respectively. This molecule had a Reduction with Vero [21] of 12%. Besides, in the experiment with Toxoplasma gondii [22], the “Mean number of parasites” value is on record as 72.
For `C/N=C(/S)N/N=C/c1cccc([N+](=O)[O-])c1`, the IC50 in the experiment on Vero [1] turned out to be 1.5 mM; in the experiment on Toxoplasma gondii [2], 500 µM. Also, in the experiment with Toxoplasma gondii [9], the “Mean number of parasites” value is given as 1. In addition, the Infected cells in the experiment on Vero [10] stood at 9%.
As for `CC/N=C(/S)N/N=C/c1ccccc1[N+](=O)[O-]`, the IC50 stood at 2 mM with Vero [1] and 500 µM in the experiment on Toxoplasma gondii [2]. The same molecule returned a Reduction in the experiment with Vero [3] of 8%. Besides, in the experiment on Toxoplasma gondii [4], the “Mean number of parasites” value was determined as 1.
As for `CN1C(=O)C(CC(=O)O)S/C1=N\N=C\c1ccc([N+](=O)[O-])cc1` (centres undefined), the Reduction in the experiment on Vero [23] worked out at 13%. Besides, in the experiment on Toxoplasma gondii [24], the “Mean number of parasites” value is listed as 2.
Turning to `CC/N=C(/S)N/N=C/c1ccc([N+](=O)[O-])cc1`, the IC50 in the experiment with Vero [1] turned out to be 2.5 mM; in the experiment with Toxoplasma gondii [2], 500 µM. In the experiment on Vero [13], the Reduction is on record as 17%. The “Mean number of parasites” value in experiment [25] is on record as 9.
Regarding `CCN1C(=O)C(CC(=O)O)S/C1=N\N=C\c1ccc([N+](=O)[O-])cc1` (centres undefined), the IC50 in the experiment on Vero [1] is 2 mM; in the experiment with Toxoplasma gondii [2] it was 500 µM. Besides, the Reduction in the experiment on Vero [18] was 7%. In the experiment with Toxoplasma gondii [26], the “Mean number of parasites” value is listed as 2.
For `O=C(O)CC1SC(N/N=C/c2ccc([N+](=O)[O-])cc2)=NC1=O` (centres undefined), the values for the IC50 in the experiment on Vero [1] and in the experiment with Toxoplasma gondii [2] were 2.5 mM and 500 µM, respectively. This molecule also registered a Reduction in the experiment with Vero [15] of 16%. Further, the “Mean number of parasites” value in the experiment with Toxoplasma gondii [16] was 4.
For `O=C(O)CC1S/C(=N\N=C\c2ccccc2[N+](=O)[O-])N(c2ccccc2)C1=O` (centres undefined), the Reduction in the experiment on Vero [27] is on record as 8%. Also, the “Mean number of parasites” value in the experiment with Toxoplasma gondii [28] is on record as 2.
Consider `CN1C(=O)C(CC(=O)O)S/C1=N\N=C\c1cccc([N+](=O)[O-])c1` (centres undefined), for which the Reduction with Vero [15] is listed as 11%. In addition, the “Mean number of parasites” value in the experiment on Toxoplasma gondii [29] was determined as 2.
`CC/N=C(/S)N/N=C/c1cccc([N+](=O)[O-])c1`: the IC50 with Vero [1] came out at 1 mM; in the experiment with Toxoplasma gondii [2], 80 µM. For the same molecule, the Reduction in the experiment on Vero [5] is 7%. Further, in the experiment with Toxoplasma gondii [6], the “Mean number of parasites” value is reported as 5.
Turning to `NC(=O)NO` [HYDROXYUREA], the IC50 with Vero [1] amounted to 0.1 mM; in the experiment with Toxoplasma gondii [2], 100 µM. In addition, the Reduction in the experiment with Vero [18] is 26%. Further, the “Mean number of parasites” value in the experiment with Toxoplasma gondii [30] was 186.
As to `Nc1ccc(S(=O)(=O)Nc2ncccn2)cc1` [SULFADIAZINE], the IC50 was found to be 0.09 mM with Vero [1] and 100 µM in the experiment on Toxoplasma gondii [2].

In general, IC50 refers to the concentration at which inhibition is half-maximal. A higher IC50 goes with weaker potency.
